The text below walks through data of ChEMBL document CHEMBL3352088, “Novel derivatives of usnic acid effectively inhibiting reproduction of influenza A virus” (Bioorg Med Chem, 2014).

This assay in a line: Antiviral activity against rimantidine, amantidine-resistant Influenza A virus (A/California/07/09(H1N1)) pdm09 infected in MDCK cells assessed as inhibition of viral replication after 1 hrs by hemagglutination assay. It counts as functional, Influenza A virus (A/California/07/2009(H1N1)). To be noted: read-out: ED50 (the source's name). An outline of the steps: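 MDCK cells were pre-incubated 1 h at 37°C with serial twofold compound dilutions in MEM containing 2 mM arginine, 2 mM glutamine and 2 microgram/mL trypsin, then infected and cultured 48 h at 36°C. Supernatant was mixed with 1% chicken erythrocytes for 1 h at room temperature to read hemagglutination titer. ED50 is the concentration that halves virus production versus untreated cells.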

With `CC(=O)c1c(O)c(C)c(O)c2c1OC1=Cc3c(c(C)nn3-c3ccccc3)C(=O)[C@@]12C`, the EC50 amounted to 69.5 µM.

In the case of `CC(=O)c1c(O)c(C)c(O)c2c1OC1=Cc3c(c(C)nn3-c3ccccc3)C(=O)[C@]12C`, the EC50 was determined as 56.3 µM.

In the case of `CC(=O)c1c(O)c(C)c(O)c2c1OC1=Cc3c(c(C)nn3-c3ccccc3)[C@@H](O)[C@@]12C`, the EC50 was determined as 2.4 µM.

Consider `CC(=O)c1c(O)c(C)c(O)c2c1OC1=CC(=O)/C(=C(/C)NCC(=O)O)C(=O)[C@@]12C`, for which the EC50 came out at 11.2 µM.

On to `CC(=O)c1c(O)c(C)c(O)c2c1OC1=CC(=O)/C(=C(/C)NCC(=O)O)C(=O)[C@]12C`, for which the EC50 worked out at 10.7 µM.

As for `CC(=O)c1c(O)c(C)c(O)c2c1OC1=CC(=O)/C(=C(/C)NCCC(=O)O)C(=O)[C@@]12C`, the EC50 was 7.2 µM.

Turning to `CC(=O)c1c(O)c(C)c(O)c2c1OC1=CC(=O)/C(=C(/C)NCCC(=O)O)C(=O)[C@]12C`, the EC50 came out at 14.5 µM.

For the molecule `CC(=O)C1=C(O)C=C2O[C@]34O[C@@]3(C(C)=O)C(=O)C(C)=C(O)[C@]4(O)[C@@]2(C)C1=O`, the EC50 was found to be 10.6 µM.

For the molecule `CC(=O)c1c(O)c(C)c(O)c2c1OC1=CC(=O)/C(=C(/C)NCCCC(=O)O)C(=O)[C@@]12C`, the EC50 came out at 35 µM.

Regarding `CSCC[C@H](N/C(C)=C1\C(=O)C=C2Oc3c(C(C)=O)c(O)c(C)c(O)c3[C@@]2(C)C1=O)C(=O)O`, the EC50 was found to be 4.2 µM.

For the molecule `CC(=O)C1=C(O)C[C@H]2Oc3c(C(C)=O)c(O)c(C)c(O)c3[C@@]2(C)C1=O`, the EC50 came to 8.1 µM.

As for `CC(=O)c1c(O)c(C)c(O)c2c1OC1=CC(=O)/C(=C(/C)N[C@@H](CC(C)C)C(=O)O)C(=O)[C@@]12C`, the EC50 is 6.6 µM.

In the case of `CC(=O)c1c(O)c(C)c(O)c2c1OC1=CC(=O)/C(=C(/C)N[C@H](CC(=O)O)CC(C)C)C(=O)[C@]12C`, the EC50 was determined as 6.6 µM.

In the case of `CC(=O)c1c(O)c(C)c(O)c2c1OC1=CC(=O)/C(=C(/C)NCCCC(=O)O)C(=O)[C@]12C`, the EC50 amounted to 28 µM.

Turning to `CC(=O)c1c(O)c(C)c(O)c2c1OC1=Cc3c(c(C)nn3-c3cccc(C(F)(F)F)c3)C(=O)[C@@]12C`, the EC50 turned out to be 68.4 µM.

Consider `CC(=O)c1c(O)c(C)c(O)c2c1OC1=Cc3c(c(C)nn3-c3ccccc3)[C@H](O)[C@]12C`, for which the EC50 came to 12 µM.

For `COc1c(C)c(O)c(C(=O)/C=C/c2ccccc2)c2c1[C@]1(C)C(=Cc3c(c(C)nn3-c3ccccc3)[C@H]1O)O2`, the EC50 amounted to 32.7 µM.

Consider `COc1c(C)c(O)c(C(=O)/C=C/c2ccc(Cl)cc2)c2c1[C@]1(C)C(=Cc3c(c(C)nn3-c3ccccc3)[C@H]1O)O2`, for which the EC50 amounted to 55.1 µM.

As for `COc1ccccc1/C=C/C(=O)c1c(O)c(C)c(OC)c2c1OC1=Cc3c(c(C)nn3-c3ccccc3)[C@@H](O)[C@@]12C`, the EC50 amounted to 82.7 µM.

`COc1ccc(/C=C/C(=O)c2c(O)c(C)c(OC)c3c2OC2=Cc4c(c(C)nn4-c4ccccc4)[C@@H](O)[C@@]23C)cc1OC`: the EC50 was found to be 34.5 µM.

On to `COc1cccc(/C=C/C(=O)c2c(O)c(C)c(OC)c3c2OC2=Cc4c(c(C)nn4-c4ccccc4)[C@@H](O)[C@@]23C)c1OC`, for which the EC50 turned out to be 50.7 µM.

For the molecule `COc1ccc(/C=C/C(=O)c2c(O)c(C)c(OC)c3c2OC2=Cc4c(c(C)nn4-c4ccccc4)[C@@H](O)[C@@]23C)c(OC)c1OC`, the EC50 stood at 32.8 µM.

As to `COc1cc(/C=C/C(=O)c2c(O)c(C)c(OC)c3c2OC2=Cc4c(c(C)nn4-c4ccccc4)[C@@H](O)[C@@]23C)cc(OC)c1OC`, the EC50 is 8.2 µM.

In the case of `COc1ccc(OC)c(/C=C/C(=O)c2c(O)c(C)c(OC)c3c2OC2=Cc4c(c(C)nn4-c4ccccc4)[C@@H](O)[C@@]23C)c1`, the EC50 came out at 25.9 µM.

Regarding `COc1ccc(/C=C/C(=O)c2c(O)c(C)c(OC)c3c2OC2=Cc4c(c(C)nn4-c4ccccc4)[C@@H](O)[C@@]23C)c(OC)c1`, the EC50 worked out at 25.9 µM.

On to `COc1c(C)c(O)c(C(=O)/C=C/c2ccc(SC)cc2)c2c1[C@]1(C)C(=Cc3c(c(C)nn3-c3ccccc3)[C@H]1O)O2`, for which the EC50 was 53 µM.

Take `COc1cccc(/C=C/C(=O)c2c(O)c(C)c(OC)c3c2OC2=Cc4c(c(C)nn4-c4ccccc4)C(=O)[C@@]23C)c1OC`: the EC50 was found to be 8.7 µM.

On to `COc1ccc(-c2cc(-c3c(O)c(C)c(OC)c4c3OC3=Cc5c(c(C)nn5-c5ccccc5)[C@@H](O)[C@@]34C)n[nH]2)cc1`, for which the EC50 is 102 µM.

Regarding `COc1c(C)c(O)c(C(=O)/C=C/c2ccccc2)c2c1[C@@]1(C)C(=Cc3c(c(C)nn3-c3ccccc3)[C@@H]1O)O2`, the EC50 is 60.6 µM.

Turning to `COc1c(C)c(O)c(C(=O)/C=C/c2ccc(Cl)cc2)c2c1[C@@]1(C)C(=Cc3c(c(C)nn3-c3ccccc3)[C@@H]1O)O2`, the EC50 amounted to 79.4 µM.

With `COc1ccccc1/C=C/C(=O)c1c(O)c(C)c(OC)c2c1OC1=Cc3c(c(C)nn3-c3ccccc3)[C@H](O)[C@]12C`, the EC50 amounted to 64.9 µM.

As to `COc1cccc(/C=C/C(=O)c2c(O)c(C)c(OC)c3c2OC2=Cc4c(c(C)nn4-c4ccccc4)[C@H](O)[C@]23C)c1OC`, the EC50 amounted to 76.4 µM.

Turning to `CC(=O)C1=C(O)C=C2Oc3c4c(c(C)c(O)c3[C@]2(C)C1=O)OCC4=O`, the EC50 turned out to be 64.3 µM.

For the molecule `CC(=O)C1=C(O)C=C2Oc3c4c(c(C)c(O)c3[C@@]2(C)C1=O)OCC4=O`, the EC50 is 64.3 µM.

For `COc1ccccc1/C=C1\Oc2c(C)c(O)c3c(c2C1=O)OC1=CC(O)=C(C(C)=O)C(=O)[C@@]13C`, the EC50 turned out to be 4.8 µM.

`CC(=O)C1=C(O)C=C2Oc3c4c(c(C)c(O)c3[C@@]2(C)C1=O)O/C(=C\c1ccc(Br)cc1)C4=O`: the EC50 was 4.7 µM.

As for `CC(=O)C1=C(O)C=C2Oc3c4c(c(C)c(O)c3[C@@]2(C)C1=O)O/C(=C\c1ccncc1)C4=O`, the EC50 turned out to be 7.7 µM.

Turning to `CC(=O)C1=C(O)C=C2Oc3c4c(c(C)c(O)c3[C@@]2(C)C1=O)O/C(=C\c1cccnc1)C4=O`, the EC50 came out at 7 µM.

For the molecule `CC(=O)C1=C(O)C=C2Oc3c(C(=O)CSc4nc5ccccc5s4)c(O)c(C)c(O)c3[C@@]2(C)C1=O`, the EC50 came to 29.5 µM.

For `CC(=O)C1=C(O)C=C2Oc3c(C(=O)CSc4nc5ccccc5o4)c(O)c(C)c(O)c3[C@@]2(C)C1=O`, the EC50 is 2 µM.

`CC(=O)C1=C(O)C=C2Oc3c(C(=O)CSCc4ccccc4)c(O)c(C)c(O)c3[C@@]2(C)C1=O`: the EC50 came to 2.1 µM.

Regarding `CC(=O)C1=C(O)C=C2Oc3c(C(=O)CSCc4ccc(C)cc4)c(O)c(C)c(O)c3[C@@]2(C)C1=O`, the EC50 came out at 2.1 µM.

Take `CC(=O)C1=C(O)C=C2Oc3c(C(=O)CSCc4ncccc4C(=O)O)c(O)c(C)c(O)c3[C@@]2(C)C1=O`: the EC50 turned out to be 56.3 µM.

As to `COc1c(C)c(O)c2c(c1C(=O)CSC1=NCCS1)OC1=CC(O)=C(C(C)=O)C(=O)[C@@]12C`, the EC50 was determined as 14.7 µM.

With `COc1ccc2[nH]c(SCC(=O)c3c(OC)c(C)c(O)c4c3OC3=CC(O)=C(C(C)=O)C(=O)[C@@]34C)nc2c1`, the EC50 turned out to be 24.3 µM.

As to `COc1c(C)c(O)c2c(c1C(=O)CSc1nc3ccccc3o1)OC1=CC(O)=C(C(C)=O)C(=O)[C@]12C`, the EC50 was 23.7 µM.

On to `COc1c(C)c(O)c2c(c1C(=O)CSCCC(=O)O)OC1=CC(O)=C(C(C)=O)C(=O)[C@@]12C`, for which the EC50 was found to be 161 µM.

As for `CC(=O)C1=C(O)C=C2Oc3c(C(C)=O)c(OC(F)(Cl)C(F)F)c(C)c(O)c3[C@@]2(C)C1=O` (stereo not given in full), the EC50 was determined as 7.2 µM.

Regarding `CC(=O)C1=C(O)C=C2Oc3c(C(C)=O)c(OC(=O)c4ccccc4Br)c(C)c(OC(=O)c4ccccc4Br)c3[C@@]2(C)C1=O`, the EC50 worked out at 7.8 µM.

Take `CC(=O)C1=C(O)C=C2O[C@@]34O[C@]3(C(C)=O)C(=O)C(C)=C(O)[C@@]4(O)[C@]2(C)C1=O`: the EC50 is 28.7 µM.

Turning to `CC(=O)[C@@]12O[C@@]13OC1=Cc4c(c(C)nn4-c4ccccc4)C(=O)[C@]1(C)[C@@]3(O)C(O)=C(C)C2=O`, the EC50 turned out to be 13.4 µM.

Consider `COc1c(C)c(O)c(C(C)=O)c2c1[C@]1(C)C(=Cc3c(c(C)nn3-c3ccccc3)CC13CO3)O2` (single isomer, unassigned; (+)), for which the EC50 came out at 262 µM.

With `COc1c(C)c(O)c(C(=O)/C=C/c2ccccc2)c2c1[C@]1(C)C(=Cc3c(c(C)nn3-c3ccccc3)CC13CO3)O2` (single isomer, unassigned; (+)), the EC50 was found to be 5.5 µM.

With `CC(=O)C1=C(O)C=C2Oc3c(C(C)=O)c(O)c(C)c(O)c3[C@@]2(C)C1=O` [(+)-USNIC ACID], the EC50 was 51.7 µM.

Turning to `CC(=O)C1=C(O)C=C2Oc3c(C(C)=O)c(O)c(C)c(O)c3[C@]2(C)C1=O` [(-)-USNIC ACID], the EC50 is 13.1 µM.
